Measurements published in ChEMBL document CHEMBL1123964, “Potent, long-acting luteinizing hormone-releasing hormone antagonists containing new synthetic amino acids: N,N'-dialkyl-D-homoarginines” (J Med Chem, 1988).
Square brackets hold non-standard residues; d marks the D form. Peptide text beside a SMILES is read from it. d(hArg(Et2)) = CCN=C(NCC)NCCCC[C@@H](N)C(=O)O; dPhe(4-Cl) = N[C@H](Cc1ccc(Cl)cc1)C(=O)O; d2Nal = N[C@H](Cc1ccc2ccccc2c1)C(=O)O

Experiments:
[1] = molecular target: T1, Gonadotropin-releasing hormone receptor (Rattus norvegicus) (UniProt P30969); experiment: Antiovulatory activity on proestrus following administration of solution in corn oil in rat.; type: functional, organism-based
T1 sequence (whole entry): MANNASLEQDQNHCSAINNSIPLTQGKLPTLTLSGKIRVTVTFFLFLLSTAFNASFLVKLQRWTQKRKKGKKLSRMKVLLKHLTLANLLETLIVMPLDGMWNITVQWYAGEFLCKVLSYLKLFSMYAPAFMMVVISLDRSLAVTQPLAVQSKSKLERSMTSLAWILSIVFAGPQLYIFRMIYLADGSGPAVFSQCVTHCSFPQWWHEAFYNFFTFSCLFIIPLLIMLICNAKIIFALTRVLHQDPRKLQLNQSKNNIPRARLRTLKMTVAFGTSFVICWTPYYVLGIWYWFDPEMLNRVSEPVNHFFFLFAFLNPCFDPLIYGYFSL
Method in brief: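 Rats with at least two normal 4-day cycles were used. They were injected sc with the analogue in corn oil at noon on proestrus, about 2 h before the preovulatory LH-RH surge. Oviducts were removed on the morning of expected estrus and checked microscopically for fresh eggs, which were counted. ED50 came from percent of females ovulating plotted against log-dose, with 10 animals per dose group.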

[2] = molecular target: T1, Gonadotropin-releasing hormone receptor (Rattus norvegicus); experiment: Antiovulatory activity on proestrus was measured by administering as a solution in 50% propylene glycol / 0.9% saline in rat; type: functional
[3] = molecular target: T1, Gonadotropin-releasing hormone receptor (Rattus norvegicus); experiment: Antiovulatory activity on diestrus II following administration as a solution in corn oil (24h earlier) in rat.; type: functional, organism-based
Method in brief: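 Female rats with at least two normal 4-day cycles before the test cycle were selected. They received the analogue sc in corn oil at noon on diestrus II, 24 h before the proestrus dosing time. On the morning of expected estrus the oviducts were examined under a dissecting microscope, and freshly ovulated eggs were counted. ED50 was taken from percent ovulating versus log-dose, with 10 rats per dose group and usually three or more dose groups.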

Row | ED50 (ug injection-1) [1] | ED50 (ug injection-1) [2] | ED50 (ug injection-1) [3] | SMILES
1 | 1.7 | – | – | CCNC(=NCCCC[C@@H](NC(=O)[C@H](Cc1ccc(O)cc1)NC(=O)[C@H](CO)NC(=O)[C@@H](Cc1ccc2ccccc2c1)NC(=O)[C@@H](Cc1ccc(Cl)cc1)NC(=O)[C@@H](Cc1ccc2ccccc2c1)NC(C)=O)C(=O)N[C@@H](CC(C)C)C(=O)N[C@@H](CCCN=C(N)N)C(=O)N1CCC[C@H]1C(=O)N[C@H](C)C(N)=O)NCC
2 | – | 0.7 | – | CCNC(=NCCCC[C@@H](NC(=O)[C@H](Cc1ccc(O)cc1)NC(=O)[C@H](CO)NC(=O)[C@@H](Cc1cccnc1)NC(=O)[C@@H](Cc1ccc(F)cc1)NC(=O)[C@@H](Cc1ccc2ccccc2c1)NC(C)=O)C(=O)N[C@@H](CC(C)C)C(=O)N[C@@H](CCCN=C(N)N)C(=O)N1CCC[C@H]1C(=O)N[C@H](C)C(N)=O)NCC
3 | – | 16 | – | CCCCCCNC(=NCCCC[C@@H](NC(=O)[C@H](Cc1ccc(O)cc1)NC(=O)[C@H](CO)NC(=O)[C@@H](Cc1c[nH]c2ccccc12)NC(=O)[C@@H](Cc1ccc(F)cc1)NC(=O)[C@@H](CO)NC(C)=O)C(=O)N[C@@H](CC(C)C)C(=O)N[C@@H](CCCN=C(N)N)C(=O)N1CCC[C@H]1C(=O)NCC(N)=O)NCCCCCC
4 | – | 3.4 | > 16 | CCCCNC(=NCCCC[C@@H](NC(=O)[C@H](Cc1ccc(O)cc1)NC(=O)[C@H](CO)NC(=O)[C@@H](Cc1c[nH]c2ccccc12)NC(=O)[C@@H](Cc1ccc(Cl)cc1)NC(=O)[C@@H](Cc1ccc2ccccc2c1)NC(C)=O)C(=O)N[C@@H](CC(C)C)C(=O)N[C@@H](CCCN=C(N)N)C(=O)N1CCC[C@H]1C(=O)N[C@H](C)C(N)=O)NCCCC
5 | – | 5.5 | – | CCNC(=NCCCC[C@@H](NC(=O)[C@H](Cc1ccc(O)cc1)NC(=O)[C@H](CO)NC(=O)[C@@H](Cc1ccc2ccccc2c1)NC(=O)[C@@H](Cc1ccc(Cl)cc1)NC(=O)[C@@H](Cc1c[nH]c2ccccc12)NC(C)=O)C(=O)N[C@@H](CC(C)C)C(=O)N[C@@H](CCCN=C(N)N)C(=O)N1CCC[C@H]1C(=O)N[C@H](C)C(N)=O)NCC
6 | – | 0.6 | > 4 | CCNC(=NCCCC[C@@H](NC(=O)[C@H](Cc1ccc(O)cc1)NC(=O)[C@H](CO)NC(=O)[C@@H](Cc1cccnc1)NC(=O)[C@@H](Cc1ccc(Cl)cc1)NC(=O)[C@@H](Cc1ccc2ccccc2c1)NC(C)=O)C(=O)N[C@@H](CC(C)C)C(=O)N[C@@H](CCCN=C(N)N)C(=O)N1CCC[C@H]1C(=O)N[C@H](C)C(N)=O)NCC
7 | – | 0.4 | – | CCNC(=NCCCC[C@@H](NC(=O)[C@H](Cc1ccc(O)cc1)NC(=O)[C@H](CO)NC(=O)[C@@H](Cc1c[nH]c2ccccc12)NC(=O)[C@@H](Cc1ccc(F)cc1)NC(=O)[C@@H](Cc1ccc2ccccc2c1)NC(C)=O)C(=O)N[C@@H](CC(C)C)C(=O)N[C@@H](CCCN=C(N)N)C(=O)N1CCC[C@H]1C(=O)N[C@H](C)C(N)=O)NCC
8 | – | 1.2 | – | CCNC(=NCCCC[C@@H](NC(=O)[C@H](Cc1ccc(O)cc1)NC(=O)[C@H](CO)NC(=O)[C@@H](Cc1c[nH]c2ccccc12)NC(=O)[C@@H](Cc1ccc(Cl)cc1)NC(=O)[C@@H](Cc1ccc2ccccc2c1)NC(C)=O)C(=O)N[C@@H](Cc1c[nH]c2ccccc12)C(=O)N[C@@H](CCCN=C(N)N)C(=O)N1CCC[C@H]1C(=O)N[C@H](C)C(N)=O)NCC
9 | – | 11.5 | – | CCNC(=NCCCC[C@H](NC(=O)[C@H](CO)NC(=O)[C@@H](Cc1c[nH]c2ccccc12)NC(=O)[C@@H](Cc1ccc(Cl)cc1)NC(=O)[C@@H](Cc1ccc2ccccc2c1)NC(C)=O)C(=O)N[C@H](Cc1ccc(O)cc1)C(=O)N[C@@H](Cc1c[nH]c2ccccc12)C(=O)N[C@@H](CCCN=C(N)N)C(=O)N1CCC[C@H]1C(=O)N[C@H](C)C(N)=O)NCC
10 | – | > 16 | – | CCNC(=NCCCC[C@H](NC(=O)[C@H](CO)NC(=O)[C@@H](Cc1c[nH]c2ccccc12)NC(=O)[C@@H](Cc1ccc(Cl)cc1)NC(=O)[C@@H](CCCCN=C(NCC)NCC)NC(C)=O)C(=O)N[C@H](Cc1ccc(O)cc1)C(=O)N[C@@H](Cc1c[nH]c2ccccc12)C(=O)N[C@@H](CCCN=C(N)N)C(=O)N1CCC[C@H]1C(=O)N[C@H](C)C(N)=O)NCC
11 | – | 0.75 | 8 | CCNC(=NCCCC[C@@H](NC(=O)[C@H](Cc1ccc(O)cc1)NC(=O)[C@H](CO)NC(=O)[C@@H](Cc1c[nH]c2ccccc12)NC(=O)[C@@H](Cc1ccc(Cl)cc1)NC(=O)[C@@H](Cc1ccc2ccccc2c1)NC(C)=O)C(=O)N[C@@H](Cc1ccccc1)C(=O)N[C@@H](CCCN=C(N)N)C(=O)N1CCC[C@H]1C(=O)N[C@H](C)C(N)=O)NCC (Ac-[d2Nal][dPhe(4-Cl)][dW]SY[d(hArg(Et2))]FRP[dA]-NH2)
12 | – | > 16 | – | CCCCCCNC(=NCCCC[C@@H](NC(=O)[C@H](Cc1ccc(O)cc1)NC(=O)[C@H](CCCN)NC(=O)[C@@H](Cc1c[nH]c2ccccc12)NC(=O)[C@@H](Cc1ccc(Cl)cc1)NC(=O)[C@@H](Cc1ccc(Cl)cc1)NC(C)=O)C(=O)N[C@@H](CC(C)C)C(=O)N[C@@H](CCCN=C(N)N)C(=O)N1CCC[C@H]1C(=O)N[C@H](C)C(N)=O)NCCCCCC
13 | – | 1.7 | – | CCNC(=NCCCC[C@H](NC(=O)[C@H](CO)NC(=O)[C@@H](Cc1c[nH]c2ccccc12)NC(=O)[C@@H](Cc1ccc(Cl)cc1)NC(=O)[C@@H](Cc1ccc2ccccc2c1)NC(C)=O)C(=O)N[C@H](Cc1ccc(O)cc1)C(=O)N[C@@H](CC(C)C)C(=O)N[C@@H](CCCN=C(N)N)C(=O)N1CCC[C@H]1C(=O)N[C@H](C)C(N)=O)NCC
14 | – | 1.6 | – | CCNC(=NCCCC[C@H](NC(=O)[C@H](CO)NC(=O)[C@@H](Cc1c[nH]c2ccccc12)NC(=O)[C@@H](Cc1ccc(Cl)cc1)NC(=O)[C@@H](Cc1ccc2ccccc2c1)NC(C)=O)C(=O)N[C@H](Cc1ccc2ccccc2c1)C(=O)N[C@@H](CC(C)C)C(=O)N[C@@H](CCCN=C(N)N)C(=O)N1CCC[C@H]1C(=O)N[C@H](C)C(N)=O)NCC
15 | – | > 2 | – | CC/N=C(\NCCCC[C@@H](NC(=O)[C@H](Cc1ccc(O)cc1)NC(=O)[C@H](CO)NC(=O)[C@@H](Cc1c[nH]c2ccccc12)NC(=O)[C@@H](Cc1ccc(Cl)cc1)NC(=O)[C@@H](Cc1ccc(Cl)cc1)NC(C)=O)C(=O)N[C@@H](CC(C)C)C(=O)N[C@@H](CCCN=C(N)N)C(=O)N1CCC[C@H]1C(=O)NCC(N)=O)NCCCN(C)C
16 | – | > 2 | – | CCNC(=NCCCC[C@@H](NC(=O)[C@H](Cc1ccc(O)cc1)NC(=O)[C@H](CO)NC(=O)[C@@H](Cc1c[nH]c2ccccc12)NC(=O)[C@@H](Cc1ccc(F)cc1)NC(=O)[C@@H](Cc1ccc2ccccc2c1)NC(C)=O)C(=O)N[C@@H](CC(C)C)C(=O)N[C@@H](CCCN=C(N)N)C(=O)N1CCC[C@H]1C(=O)NCC(N)=O)NCCCN(C)C
17 | – | 0.55 | 9.5 | CCNC(=NCCCC[C@@H](NC(=O)[C@H](Cc1ccc(O)cc1)NC(=O)[C@H](CO)NC(=O)[C@@H](Cc1c[nH]c2ccccc12)NC(=O)[C@@H](Cc1ccc(Cl)cc1)NC(=O)[C@@H](Cc1ccc2ccccc2c1)NC(C)=O)C(=O)N[C@@H](CC(C)C)C(=O)N[C@@H](CCCN=C(N)N)C(=O)N1CCC[C@H]1C(=O)NNC(N)=O)NCC
18 | – | 7.5 | – | CCCNC(=NCCCC[C@@H](NC(=O)[C@H](Cc1ccc(O)cc1)NC(=O)[C@H](CO)NC(=O)[C@@H](Cc1ccc2ccccc2c1)NC(=O)[C@@H](Cc1ccc(F)cc1)NC(=O)[C@@H](Cc1ccc2ccccc2c1)NC(C)=O)C(=O)N[C@@H](CC(C)C)C(=O)N[C@@H](CCCN=C(N)N)C(=O)N1CCC[C@H]1C(=O)NCC(N)=O)NCCC
19 | – | 16 | > 16 | CC(=O)N[C@H](Cc1ccc(Cl)cc1)C(=O)N[C@H](Cc1ccc(Cl)cc1)C(=O)N[C@H](Cc1c[nH]c2ccccc12)C(=O)N[C@@H](CO)C(=O)N[C@@H](Cc1ccc(O)cc1)C(=O)N[C@H](CCCCN=C(NC(C)C)NC(C)C)C(=O)N[C@@H](CC(C)C)C(=O)N[C@@H](CCCN=C(N)N)C(=O)N1CCC[C@H]1C(=O)N[C@H](C)C(N)=O
20 | – | 0.5 | < 4 | CCNC(=NCCCC[C@@H](NC(=O)[C@H](Cc1ccc(O)cc1)NC(=O)[C@H](CO)NC(=O)[C@@H](Cc1c[nH]c2ccccc12)NC(=O)[C@@H](Cc1ccc(Cl)cc1)NC(=O)[C@@H](Cc1ccc2ccccc2c1)NC(C)=O)C(=O)N[C@@H](CC(C)C)C(=O)N[C@@H](CCCN=C(N)N)C(=O)N1CCC[C@H]1C(=O)N[C@H](C)C(N)=O)NCC (stereo in doubt; 25)
21 | – | 8 | – | CCNC(=NCCCC[C@@H](NC(C)=O)C(=O)N[C@H](Cc1ccc(Cl)cc1)C(=O)N[C@H](Cc1c[nH]c2ccccc12)C(=O)N[C@@H](CO)C(=O)N[C@@H](Cc1ccc(O)cc1)C(=O)N[C@H](Cc1ccc2ccccc2c1)C(=O)N[C@@H](CC(C)C)C(=O)N[C@@H](CCCN=C(N)N)C(=O)N1CCC[C@H]1C(=O)N[C@H](C)C(N)=O)NCC
22 | – | 2.4 | > 16 | CCNC(=O)[C@@H]1CCCN1C(=O)[C@H](CCCN=C(N)N)NC(=O)[C@H](CC(C)C)NC(=O)[C@@H](CCCCN=C(NCC)NCC)NC(=O)[C@H](Cc1ccc(O)cc1)NC(=O)[C@H](CO)NC(=O)[C@@H](Cc1c[nH]c2ccccc12)NC(=O)[C@@H](Cc1ccc(Cl)cc1)NC(=O)[C@@H](Cc1ccc2ccccc2c1)NC(C)=O
23 | – | 1.7 | – | CCNC(=NCCCC[C@@H](NC(=O)[C@H](Cc1ccc(O)cc1)NC(=O)[C@H](CO)NC(=O)[C@@H](Cc1ccncc1)NC(=O)[C@@H](Cc1ccc(Cl)cc1)NC(=O)[C@@H](Cc1ccc2ccccc2c1)NC(C)=O)C(=O)N[C@@H](CC(C)C)C(=O)N[C@@H](CCCN=C(N)N)C(=O)N1CCC[C@H]1C(=O)N[C@H](C)C(N)=O)NCC
